Reference: ChEMBL document CHEMBL1135379, “Polyhydroxylated azepanes as new motifs for DNA minor groove binding agents” (2002)

Key:
[1] = system: Nucleic Acid; assay: Apparent binding constant was calculated; assay type: nucleic-acid assay
In short: (§1)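 Ethidium displacement (Cain et al. method), pH 7.0. A preformed DNA–ethidium intercalated complex in HEPES buffer with NaCl and EDTA is titrated with ligand while intercalated-ethidium fluorescence is monitored. C50 is the ligand concentration that displaces 50% of the ethidium. K_app = (1.26 × K_e)/C50, using the known ethidium binding constant under these conditions. Means of three experiments.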

[2] = system: Nucleic Acid; assay: Concentration required to displace 50% of the ethidium from a preformed, intercalated complex; assay type: nucleic-acid assay; in short: as §1
[3] = system: HCT-116; assay: Tested for in vitro concentration required to inhibit growth by 50% against HCT116 human colon cancer cell line; assay type: functional
[4] = system: HT-29; assay: Tested for in vitro concentration required to inhibit growth by 50% against HT-29 human colon cancer cell line; assay type: functional
[5] = system: MCF7; assay: Tested for in vitro concentration required to inhibit growth by 50% against MCF-7 human breast cancer cell line cell line; assay type: functional
[6] = system: NCI/ADR-RES; assay: Tested for in vitro concentration required to inhibit growth by 50% against MCF-7/ADR human breast cancer cell line cell line; assay type: functional

| Structure (SMILES) | K app [1] [M⁻¹] | C50 [2] [µM] | GI50 [3] [µM] | GI50 [4] [µM] | GI50 [5] [µM] | GI50 [6] [µM] |
| --- | --- | --- | --- | --- | --- | --- |
| CC1(C)O[C@H]2[C@H](O1)[C@H](O)CN(c1ccc(OCCCOc3ccc(N4C[C@@H](O)[C@H]5OC(C)(C)O[C@@H]5[C@H](O)C4)cc3)cc1)C[C@H]2O | 17000 | 703 | 32 | 40 | 33 | > 50 |
| Cn1cc(NC(=O)c2cc(NC(=O)c3cc(NC=O)cn3C)cn2C)cc1C(=O)NCCC(=N)N | 6.7e+06 | 1.8 |  |  |  |  |
| CC1(C)O[C@H]2[C@H](O1)[C@H](O)CN(Cc1ccc(OCCCOc3ccc(CN4CC(O)[C@H]5OC(C)(C)O[C@@H]5[C@H](O)C4)cc3)cc1)C[C@H]2O (single isomer, unassigned) |  |  | 6 | 23 | 24 | 10 |
| O=C(O)CCCc1ccc(N(CCCl)CCCl)cc1 [CHLORAMBUCIL] |  |  | 105 | 129 | 30 | 56 |
| COc1cccc2c1C(=O)c1c(O)c3c(c(O)c1C2=O)C[C@@](O)(C(=O)CO)C[C@@H]3O[C@H]1C[C@H](N)[C@H](O)[C@H](C)O1 [DOXORUBICIN] |  |  | 0.023 | 0.056 | 0.013 | 16.7 |
| N=C(N)c1ccc(OCCCOc2ccc(C(=N)N)cc2)cc1 [PROPAMIDINE] | 470000 | 25.6 | 11 | > 50 | 9 |  |

Second part, led by results:

| K app [1] [M⁻¹] | C50 [2] [µM] | GI50 [3] [µM] | GI50 [4] [µM] | GI50 [5] [µM] | Structure (SMILES) | GI50 [6] [µM] |
| --- | --- | --- | --- | --- | --- | --- |
| 190000 | 61.6 | > 50 | 24 | > 50 | OC1CN(Cc2ccc(OCCCOc3ccc(CN4C[C@@H](O)[C@@H](O)[C@H](O)[C@H](O)C4)cc3)cc2)C[C@@H](O)[C@@H](O)C1O (single isomer, unassigned) | > 50 |
| 120000 | 97 |  |  |  | OC1CN(Cc2ccc(OCCCOc3ccc(CN4C[C@H](O)[C@@H](O)[C@H](O)[C@@H](O)C4)cc3)cc2)C[C@H](O)[C@@H](O)C1O (single isomer, unassigned) |  |
